Activity calls are given as the source filed them. No cut-off for these calls is given here.
Columns and labels:
[1] = target: T1, DNA topoisomerase 1 (Homo sapiens) (UniProt P11387); assay: Inhibition of human recombinant Top1-mediated DNA cleavage at 0.1 to 100 uM after 20 mins relative to camptothecin; design: scale not given: the % may be the effect or the level left
T1 sequence (whole entry): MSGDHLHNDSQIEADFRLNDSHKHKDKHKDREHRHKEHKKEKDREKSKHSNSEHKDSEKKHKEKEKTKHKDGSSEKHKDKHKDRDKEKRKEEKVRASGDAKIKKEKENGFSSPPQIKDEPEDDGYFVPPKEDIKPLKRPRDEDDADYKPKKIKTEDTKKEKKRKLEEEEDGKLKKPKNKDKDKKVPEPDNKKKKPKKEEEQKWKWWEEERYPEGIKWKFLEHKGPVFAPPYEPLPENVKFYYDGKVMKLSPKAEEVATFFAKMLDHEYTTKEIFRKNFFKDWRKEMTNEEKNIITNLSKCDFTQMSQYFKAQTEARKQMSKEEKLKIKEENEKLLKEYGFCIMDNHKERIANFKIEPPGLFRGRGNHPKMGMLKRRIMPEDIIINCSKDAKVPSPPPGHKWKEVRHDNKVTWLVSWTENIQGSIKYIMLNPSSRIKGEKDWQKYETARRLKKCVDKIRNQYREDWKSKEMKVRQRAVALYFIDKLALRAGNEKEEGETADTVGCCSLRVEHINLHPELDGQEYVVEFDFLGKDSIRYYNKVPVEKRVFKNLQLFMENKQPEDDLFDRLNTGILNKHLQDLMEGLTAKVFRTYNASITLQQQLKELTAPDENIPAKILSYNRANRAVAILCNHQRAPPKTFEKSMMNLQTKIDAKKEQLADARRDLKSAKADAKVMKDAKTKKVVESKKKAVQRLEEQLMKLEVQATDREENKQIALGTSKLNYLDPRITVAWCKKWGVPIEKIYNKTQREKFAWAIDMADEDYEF
In short: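 Human recombinant Top1 purified from baculovirus. Substrate is a 117-bp oligonucleotide, about 2 nM, 3′-end labelled with 32P-dGTP by Klenow fill-in. Stopped with 0.5% SDS, run on 20% denaturing PAGE and phosphorimaged. Cleavage graded 0 to +++ against 1 μM camptothecin.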

HOP-62 = assay: Cytotoxicity against human HOP62 cells; assay type: functional
In short: (§1)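 NCI 60-cell-line screen (eight solid-tumour subpanels plus leukemia). A one-dose pass at 10−5 M came first. Selected compounds were then run at five concentrations from 10−8 to 10−4 M. GI50 is the concentration giving 50% growth inhibition.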

HCT-116 = assay: Cytotoxicity against human HCT116 cells; assay type: functional; in short: as §1
SF-539 = assay: Cytotoxicity against human SF539 cells; assay type: functional; in short: as §1
UACC-62 = assay: Cytotoxicity against human UACC62 cells; assay type: functional; in short: as §1
OVCAR-3 = assay: Cytotoxicity against human OVCAR-3 cells; assay type: functional; in short: as §1
SN12C = assay: Cytotoxicity against human SN12C cells; assay type: functional; in short: as §1
DU-145 = assay: Cytotoxicity against human DU145 cells; assay type: functional; in short: as §1
MCF7 = assay: Cytotoxicity against human MCF7 cells; assay type: functional; in short: as §1

SMILES	Activity [1]	GI50 (HOP-62) [nM]	GI50 (HCT-116) [nM]	GI50 (SF-539) [nM]	GI50 (UACC-62) [nM]	GI50 (OVCAR-3) [µM]	GI50 (SN12C) [µM]	GI50 (DU-145) [nM]	GI50 (MCF7) [nM]
COc1cc2nc3c(c(CN4CCN(C)CC4)c2cc1OC)Cn1c-3cc2ccccc2c1=O	inactive	–	–	–	–	–	–	–	–
O=c1c2ccccc2cc2n1Cc1c-2nc2cc3c(cc2c1CCCCl)OCCO3	inactive	–	–	–	–	–	–	–	–
CN1CCN(Cc2c3c(nc4cc(Cl)ccc24)-c2cc4ccccc4c(=O)n2C3)CC1	20%	18100	13500	15100	17000	15.1	19	23400	10900
Cc1cc2c(CN)c3c(nc2cc1F)-c1cc2ccccc2c(=O)n1C3	20%	–	–	–	–	–	–	–	–
O=c1c2ccccc2cc2n1Cc1c-2nc2cc3c(cc2c1CN1CC[C@H](O)C1)OCO3	50%	480	850	600	350	> 100	0.79	–	70
COc1cc2nc3c(c(CCl)c2cc1OC)Cn1c-3cc2ccccc2c1=O	inactive	–	–	–	–	–	–	–	–
CN1CCN(Cc2c3c(nc4cccc(Cl)c24)-c2cc4ccccc4c(=O)n2C3)CC1	inactive	1860	1410	1510	15500	4.17	13.8	9770	1000
COc1cc2c3c(n(CCCn4ccnc4)c(=O)c2cc1OC)-c1cc2c(cc1C3=O)OCO2 [INDIMITECAN]	Active	< 10	< 10	37	< 10	0.085	< 0.01	< 10	10
COc1cc2nc3c(c(CNCCCn4ccnc4)c2cc1OC)Cn1c-3cc2ccccc2c1=O	inactive	–	–	–	–	–	–	–	–
CN1CCN(Cc2c3c(nc4cc5c(cc24)OCO5)-c2cc4ccccc4c(=O)n2C3)CC1	50%	17000	1450	11700	1620	16.2	2.34	51300	380
O=c1c2ccccc2cc2n1Cc1c-2nc2cccc(Cl)c2c1CN1CC[C@H](O)C1	20%	1660	1550	1950	3090	2.63	3.71	3980	370
CN(C)Cc1c2c(nc3cc4c(cc13)OCCO4)-c1cc3ccccc3c(=O)n1C2	75%	3310	1170	2690	1660	2.19	2.51	2190	300
COc1cc2nc3c(c(Cn4ccnc4)c2cc1OC)Cn1c-3cc2ccccc2c1=O	inactive	–	–	–	–	–	–	–	–
COc1cc2c3c(n(CCCN4CCOCC4)c(=O)c2cc1OC)-c1cc2c(cc1C3=O)OCO2 [INDOTECAN]	Active	–	–	40	30	–	–	–	370
O=c1c2ccccc2cc2n1Cc1c-2nc2ccc(Cl)cc2c1CN1CC[C@H](O)C1	20%	1050	1100	1260	740	1.86	–	1660	370
O=c1c2ccccc2cc2n1Cc1c-2nc2cc3c(cc2c1CN1CC[C@H](O)C1)OCCO3	50%	1010	820	490	460	1.84	0.94	1020	270
O=c1c2ccccc2cc2n1Cc1c-2nc2cc3c(cc2c1CCCn1ccnc1)OCCO3	50%	570	1950	1950	930	7.08	12.6	2880	190
Cc1cc2c(CN3CCN(C)CC3)c3c(nc2cc1F)-c1cc2ccccc2c(=O)n1C3	50%	20100	1800	6460	16200	14.6	16	2630	1800
O=c1c2ccccc2cc2n1Cc1cc3ccccc3nc1-2 [ROSETTACIN]	50%	> 100000	57300	> 100000	> 100000	> 100	> 100	> 100000	60300
O=c1c2ccccc2cc2n1Cc1c-2nc2ccc(Cl)cc2c1CNCCO	50%	7240	2140	4360	2040	6.46	10.2	–	230
O=c1c2ccccc2cc2n1Cc1c-2nc2cc3c(cc2c1CNCCCn1ccnc1)OCO3	50%	5010	1320	2140	3390	4.26	5.89	2570	480
NCCCc1c2c(nc3cc4c(cc13)OCCO4)-c1cc3ccccc3c(=O)n1C2	75%	2140	1950	1860	1620	1.95	1.86	1820	1050
O=c1c2ccccc2cc2n1Cc1c-2nc2cccc(Cl)c2c1CNCCCn1ccnc1	75%	2510	1580	1900	7240	4.9	6.03	1020	550
O=c1c2ccccc2cc2n1Cc1c-2nc2cc3c(cc2c1CCCNCCO)OCCO3	0%	1010	820	490	460	1.84	0.94	1020	270
CN(C)Cc1c2c(nc3cc4c(cc13)OCO4)-c1cc3ccccc3c(=O)n1C2	50%	–	–	–	–	–	–	–	–

Reference: ChEMBL document CHEMBL1212854, “The structure-activity relationships of A-ring-substituted aromathecin topoisomerase I inhibitors strongly support a camptothecin-like binding mode” (2010)
